Results: ChEMBL document CHEMBL1759963, “Synthesis and biological evaluation of 4-styrylcoumarin derivatives as inhibitors of TNF-α and IL-6 with anti-tubercular activity” (2011)

Columns and labels:
Type in all cases: functional
[1] = system: THP-1; assay: Antiinflammatory activity in human THP1 cells assessed as inhibition of LPS-induced TNFalpha production at 10 uM after 24 hrs by ELISA; conditions: THP-1, 24 h
Method in brief: (§1)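 THP-1 cells grown in RPMI 1640 with 10% FBS, penicillin and streptomycin, then differentiated with PMA. Test compound or vehicle (0.5% DMSO) added and preincubated 30 min at 37 °C. LPS (E. coli 0127:B8) then added and cells incubated 24 h at 37 °C, 5% CO2. Supernatant TNF-α and IL-6 measured by ELISA. Cytotoxicity checked in parallel by CCK-8. Percent inhibition versus control.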

[2] = system: THP-1; assay: Antiinflammatory activity in human THP1 cells assessed as inhibition of LPS-induced IL6 production at 10 uM after 24 hrs by ELISA; conditions: THP-1, 24 h; method in brief: as §1
[3] = system: Mycobacterium tuberculosis; assay: Antitubercular activity against Mycobacterium tuberculosis H37Rv ATCC 27294 at 6.25 ug/ml by microplate alamar blue assay
Method in brief: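 Primary screen against M. tuberculosis H37Rv (ATCC 27294) in BACTEC 12B medium by microplate Alamar Blue assay. Tested at 6.25 µg/mL or molar equivalent of the highest-MW compound in the congener series. Fluorescent compounds instead tested in the BACTEC 460 radiometric system.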

Row | Structure (SMILES) | inhibition at 10 µM [1] | inhibition at 10 µM [2] | inhibition at 6.25 µg/mL [3]
1 | N#Cc1c(/C=C/c2cccc([N+](=O)[O-])c2)c2cc(Cl)ccc2oc1=O | 0% | 72% | 69%
2 | COc1cc(/C=C/c2c(C#N)c(=O)oc3ccc(Cl)cc23)cc(OC)c1OC | 38% | 8% | 87%
3 | C=Cc1ccccc1/C=C/c1c(C#N)c(=O)oc2ccc(Cl)cc12 | 52% | 0% | –
4 | CN(C)c1ccc(/C=C/c2c(C#N)c(=O)oc3ccc(Cl)cc23)cc1 | 33% | 0% | 79%
5 | CSc1ccc(/C=C/c2c(C#N)c(=O)oc3ccc(Cl)cc23)cc1 | 0% | 15% | –
6 | COc1ccccc1/C=C/c1c(C#N)c(=O)oc2ccc(Cl)cc12 | 19% | 17% | 24%
7 | COc1ccc(/C=C/c2c(C#N)c(=O)oc3ccc(Cl)cc23)cc1 | – | – | 33%
8 | N#Cc1c(/C=C/c2c3ccccc3cc3ccccc23)c2cc(Cl)ccc2oc1=O | – | – | 81%
9 | N#Cc1c(/C=C/c2ccco2)c2cc(Cl)ccc2oc1=O | 9% | 0% | 63%
10 | N#Cc1c(/C=C/c2cccc(Oc3ccccc3)c2)c2cc(Cl)ccc2oc1=O | 0% | 11% | 72%
11 | N#Cc1c(/C=C/c2c[nH]c3ccccc23)c2cc(Cl)ccc2oc1=O | 31% | 0% | –
12 | N#Cc1c(/C=C/c2cccc(Br)c2)c2cc(Cl)ccc2oc1=O | 0% | 2% | 23%
13 | N#Cc1c(/C=C/c2ccccc2Cl)c2cc(Cl)ccc2oc1=O | 0% | 19% | –
14 | N#Cc1c(/C=C/c2ccccc2)c2cc(Cl)ccc2oc1=O | 32% | 87% | 55%
15 | COc1ccc(/C=C/c2c(C#N)c(=O)oc3ccc(Cl)cc23)cc1OC | 0% | 40% | 63%
16 | N#Cc1c(/C=C/c2ccc(Cl)cc2)c2cc(Cl)ccc2oc1=O | 0% | 4% | –
17 | N#Cc1c(/C=C/c2cccc(O)c2)c2cc(Cl)ccc2oc1=O | 23% | 39% | –
18 | N#Cc1c(/C=C/c2ccc(F)cc2)c2cc(Cl)ccc2oc1=O | 0% | 61% | –
19 | N#Cc1c(/C=C/c2cccc(Cl)c2)c2cc(Cl)ccc2oc1=O | 0% | 21% | 69%
20 | N#Cc1c(/C=C/c2ccc(O)cc2)c2cc(Cl)ccc2oc1=O | 0% | 73% | –
21 | COc1cccc(/C=C/c2c(C#N)c(=O)oc3ccc(Cl)cc23)c1 | 73% | 0% | 31%
22 | N#Cc1c(/C=C/c2ccccc2[N+](=O)[O-])c2cc(Cl)ccc2oc1=O | 0% | 14% | 11%
